Numbering of substitutions follows the chain as printed. Like-named read-outs stand apart in the source and are kept apart here.
Assays:
SULT2B1b S347D [1] = target: T1, SULT2B1b S347D (Homo sapiens, UniProt O00204, S347D); test: Initial-rate 1-HP sulfonation
T1 sequence (O00204 1-365 S347D): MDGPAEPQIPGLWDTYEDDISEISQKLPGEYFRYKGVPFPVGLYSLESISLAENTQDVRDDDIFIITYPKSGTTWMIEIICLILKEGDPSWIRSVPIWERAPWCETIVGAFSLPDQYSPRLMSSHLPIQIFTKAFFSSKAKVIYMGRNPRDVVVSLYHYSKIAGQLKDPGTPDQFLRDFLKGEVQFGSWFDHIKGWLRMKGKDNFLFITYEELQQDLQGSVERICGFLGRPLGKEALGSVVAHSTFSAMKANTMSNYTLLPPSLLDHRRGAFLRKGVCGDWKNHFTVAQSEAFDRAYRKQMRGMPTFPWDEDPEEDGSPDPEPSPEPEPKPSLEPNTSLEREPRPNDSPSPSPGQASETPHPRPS

SULT2A1 = target: T2, SULT2A1 (Homo sapiens, UniProt Q06520); test: Initial-rate 1-HP sulfonation inhibition; format: biochemical
T2 sequence (Q06520 1-285): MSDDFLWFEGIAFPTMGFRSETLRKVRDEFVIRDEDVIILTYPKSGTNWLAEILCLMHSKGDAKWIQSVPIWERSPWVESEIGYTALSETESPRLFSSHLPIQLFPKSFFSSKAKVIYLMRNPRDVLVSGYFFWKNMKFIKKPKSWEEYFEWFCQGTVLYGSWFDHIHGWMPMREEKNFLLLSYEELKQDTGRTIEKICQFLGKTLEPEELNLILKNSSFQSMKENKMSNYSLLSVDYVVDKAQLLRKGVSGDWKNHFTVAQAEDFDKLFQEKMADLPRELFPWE

SULT2B1b, S347D, W98A = target: T3, SULT2B1b, S347D, W98A (Homo sapiens, UniProt O00204, S347D/W98A); test: Initial-rate parameters, direct-contact mutant W98A
T3 sequence (O00204 1-365 W98A/S347D): T1 sequence (O00204 1-365 S347D) with W98A

SULT2B1b S347D [2] = target: T1, SULT2B1b S347D; test: Equilibrium binding via intrinsic fluorescence; conditions: for Kd: Kd Quc
Summary of the method: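 Intrinsic fluorescence titrations of purified His/GST/MBP-tag-cleaved enzyme, excitation 290 nm, in KPO4 (50 mM), pH 7.5, 25 ± 2 °C. […] Triplicate averaged data were fit to a single-site-per-monomer model.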

SULT2B1b, S347D, W13A = target: T4, SULT2B1b, S347D, W13A (Homo sapiens, UniProt O00204, S347D/W13A); test: Initial-rate parameters, direct-contact mutant W13A
T4 sequence (O00204 1-365 W13A/S347D): T1 sequence (O00204 1-365 S347D) with W13A

[3] = target: T5, SULT2B1b S347D spin-labeled at residue 21 (Homo sapiens, UniProt O00204, C225S/C278S/C81S/S21C/S347D); test: Initial-rate parameters, spin-labeled mutant 21; format: biochemical
T5 sequence (O00204 1-365 S21C/C81S/C225S/C278S/S347D): T1 sequence (O00204 1-365 S347D) with S21C, C81S, C225S, C278S

## O=c1c(O)c(-c2ccc(O)c(O)c2)oc2cc(O)cc(O)c12 [quercetin]
SULT2B1b S347D [1]; affinity less for SULT2B1b than SULT1A1
  quercetin affinity, SULT2B1b relative to SULT1A1: ~ 68 fold
SULT2B1b S347D [1]; at saturation
  slowing of turnover at saturating quercetin: ~ 13 fold
SULT2B1b S347D [1]; saturating PAPS and 1-HP, tag-cleaved enzyme
  α (fraction of enzyme turnover at saturating inhibitor), quercetin: 0.08 ± 0.01
SULT2B1b S347D [1]; saturating quercetin
  turnover at saturating quercetin: 0.20 ± 0.02 s⁻¹
SULT2A1
  inhibition by quercetin: not inhibited
SULT2A1; up to 100 μM quercetin
  inhibition by quercetin: No inhibition was detected
SULT2B1b, S347D, W98A
  Ki: 5.3 µM
SULT2B1b S347D [2]; enzyme form E (no PAP)
  Kd: 5.3 µM
SULT2B1b S347D [2]; enzyme form E•PAP (PAP 30 μM)
  Kd: 0.35 µM
SULT2B1b S347D [2]; saturation with PAPS
  increase of quercetin affinity: 15 fold
SULT2B1b, S347D, W13A
  Ki: 7.5 µM
[3]
  Ki: 0.33 µM

Reference: publication PMC9260854 (Biochemistry, 2022)
